Compound activity (PubChem)
CaV13 FRET inh: Primary screen for inhibitors of IQ motif and Ca2+-dependent inactivation inhibitor domain binding in CACNA1D, Förster resonance energy transfer in living cells, …; HEK cells, CFP/YFP FRET ICDI-IQ, plate reader, 10 min; percent FRET-ratio fall versus neutral wells; inhibition, % at 12.3 µM; 0.098% of 340,000 active; AID 743397;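 active = mean replicate inhibition of at least 30% and at least 1% of replicates passing that level; inconclusive = only one of the two criteria is met; inactive = neither criterion is met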;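 note: 0% = median of the neutral control wells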
DENV2 CPE: DENV2-induced cell death inhibition | DENV2-infected cells, cytopathic effect rescue, plate reader | CPE inhibition, % at 9.99 µM | AID 651640 | 1.7% of 350,000 active; in the data active = CPE inhibition above about 20%, passing the limit was not always enough; inconclusive = no clear call, values can overlap the other calls; tested in BHK-21 cells;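 note: 0% = median of neutral control wells and 100% = median of positive control wells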
FN deposit inh: fibronectin deposition inhibition; AH1F fibroblasts, Alexa488-fibronectin deposition fluorescence, overnight; inhibition, % at 12.6 µM; 0.086% of 350,000 active;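 active = mean inhibition across replicates of 30% or more, regardless of how many single replicates reach that level; inconclusive = mean under 30% yet at least half of replicates reach 30%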;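 note: positive control wells lacked labelled fibronectin entirely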
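Measured by – fluorescence 485/525 nm · System – AH1F fibroblast monolayer, labelled fibronectin deposition · Amount – 10000 cells per well · Buffer or medium – serum-reduced DMEM (2% serum) · Doses – single dose, pinned · Also added – fluorescent fibronectin at 24 nM final · Schedule – 1 h cell attachment, overnight exposure to compound and label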
XiGFP reactiv: activators of X-chromosome reactivation in mouse fibroblasts | 0.055% of 360,000 active | activation, % at 7.58 µM | XiGFP mouse fibroblasts, % GFP-positive cells imaging, 3 d; cells co-treated with 5-aza-dC sensitizer; scaled so ellipticine positive control = 100% | AID 743238;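 active = mean normalized replicate activation at least 10% and every replicate at or above 10%; inconclusive = only one of the two criteria met; inactive = mean below 10% and not all replicates reach 10%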;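 note: 0% = median of on-plate neutral control wells and 100% = ellipticine 6 µM median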
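assay system = SV40-immortalized XiGFP fibroblast cells, line 68-5-11 | buffer or medium = DMEM plus 5-aza-dC sensitizer | doses = single-point pinned compound dosing | times = 3-day compound exposure, then 15 min fixation at room temperature | benchmarks = positive control ellipticine, 6 µM final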
Casp6 inh: blocks human caspase-6 cleavage activity; inhibition, % at 12.5 µM; 0.53% of 350,000 active; P55212; purified caspase-6, Z-VEID-R110 cleavage fluorescence;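 active = mean inhibition across replicates at least about 35%, with every replicate also reaching that limit, limit read from the data; inconclusive = only one of the two criteria met; inactive = neither criterion met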;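 note: 0% = median of neutral control wells and 100% = no fluorescence left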
Target sequence (P55212 24-179 limits assumed): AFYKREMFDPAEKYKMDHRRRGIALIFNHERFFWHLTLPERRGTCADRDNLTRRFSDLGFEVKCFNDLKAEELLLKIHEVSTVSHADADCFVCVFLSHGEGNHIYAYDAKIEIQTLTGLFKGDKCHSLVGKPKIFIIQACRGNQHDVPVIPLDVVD
Target sequence (P55212 194-293 limits assumed): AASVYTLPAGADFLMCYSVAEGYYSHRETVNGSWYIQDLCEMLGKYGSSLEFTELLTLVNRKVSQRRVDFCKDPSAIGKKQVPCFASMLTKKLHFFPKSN
* marks the source's active call; other numbers are inactive results; ? = inconclusive; / = no result given; ! = a repeat was not active. Rows were chosen to be rich in hits. Some 2% of all compounds tested hit in one or more screens of this group.

SMILES | CaV13 FRET inh | DENV2 CPE | FN deposit inh | XiGFP reactiv | Casp6 inh
O=[N+]([O-])c1cccc(-c2n[nH]c(=S)n2-c2ccc(Br)cc2)c1 | 55* | -2 | -4 | -1 | 3
NS(=O)(=O)c1cccc(-n2cnnn2)c1 | -6 | 18 | 7 | 40* | -2
COc1cccc(S(=O)(=O)N2CCCCN3[C@H](CO)[C@H](c4ccc(C5=CCCCC5)cc4)[C@H]3C2)c1 | / | / | / | 0 | /
CC(C)C#Cc1cnc2c(c1)C(=O)N([C@H](C)CO)C[C@H](C)[C@@H](CN(C)C(=O)Nc1ccccc1)O2 | / | -6 | -2 | -1 | -1
C[C@@H]1CN([C@@H](C)CO)C(=O)c2cc(NC(=O)Nc3ccc(F)cc3)ccc2O[C@@H](C)CCCCO[C@@H]1CN(C)C(=O)Nc1ccc2c(c1)OCO2 | / | 23* | / | 0 | 2
C[C@@H]1CCCCO[C@@H](CN(C)Cc2ccncc2)[C@H](C)CN([C@H](C)CO)C(=O)c2cc(NS(=O)(=O)c3ccccc3)ccc2O1 | / | -5 | 7 | 0 | -3
CO[C@H]1CN(C)C(=O)c2ccc(NC(C)=O)cc2OC[C@@H](C)N(Cc2ccncc2)C[C@H]1C | / | / | 28 | 0 | /
C/C=C/c1cnc2c(c1)C(=O)N([C@@H](C)CO)C[C@H](C)[C@H](CN(C)Cc1cncnc1)O2 | / | 37* | 3 | 0 | 0
CCCNC(=O)[C@@H]1[C@@H](CO)[C@@H]2Cn3c(cccc3=O)[C@H]1N2S(=O)(=O)c1ccccc1F | / | 0 | / | 0 | 2
CN(C)c1ccc2c(c1)[C@@H]1C[C@@H](CC(=O)NCc3ccc(Oc4ccccc4)cc3)O[C@@H](CO)[C@@H]1O2 | / | 0 | -53 | 0 | -3
CN1CCCC1CCNc1ccc2sc3ccccc3c(=O)c2c1 (stereo not drawn) | -29 | 27* | -18 | 9 | -4
CCS(=O)(=O)N1CC2(C1)[C@@H](c1ccccc1)[C@H](CO)N2Cc1ccc(F)cc1 | / | 35* | -4 | 0 | 1
COc1ccc2c3c(n(C)c2c1)[C@H](CO)N(C(=O)NC(C)C)CC31CN(C(=O)NC(C)C)C1 | / | 7 | / | 0 | 2
C#CCN1C(=O)[C@]2(OCCC=C[C@H]2C)c2ccccc21 | -3 | 77* | 2 | 0 | 4
NCCCCCCNC(=O)[C@H]1C[C@H]2C(=O)N[C@@H](Cc3ccccc3)C(=O)N2[C@H]1c1cccc(OCCO)c1 | / | 21* | / | / | -2
C[C@H](CO)N1C[C@H](C)[C@@H](CN(C)S(=O)(=O)c2cn(C)cn2)Oc2ccc(NS(=O)(=O)c3ccc(F)cc3)cc2C1=O | / | 4 | / | 0 | -1
CCCCNC(=O)C1C(c2ccc(C(F)(F)F)cc2)=Nc2ccccc2N1C(=O)c1ccc2nc(C)[nH]c2c1 (stereo not drawn) | -9 | -9 | 3 | 0 | 40*
CC(/C=C/C(=O)c1ccc(C)cc1)=C\c1ccccc1 | -2 | / | / | / | /
O=C(O)CN1C(=O)/C(=C\c2cccc(OCc3ccc(Cl)cc3Cl)c2)SC1=S | -2 | -6 | -5 | 0 | 60*
CNC[C@H]1Oc2ncc(Br)cc2C(=O)N([C@H](C)CO)C[C@H]1C | / | 7 | / | 0 | 3
COc1ccc(S(=O)(=O)N2CCCC2C(=O)NCC(=O)Nc2cccc(Cl)c2C)cc1 (stereo not drawn) | -3 | 70* | 5 | 0 | 0
O=C1CCC(=O)N1c1ccc(-c2nc3sc4c(c3c(=O)o2)CCC4)cc1 | -5 | 5 | 2 | 0 | -3
COc1ccc(CN(C)C[C@H]2OCCCC[C@@H](C)Oc3ccc(NS(=O)(=O)c4ccc(F)cc4)cc3C(=O)N([C@H](C)CO)C[C@@H]2C)cc1 | / | -2 | 2 | 0 | 2
Cc1ccccc1-c1ccc(C2[C@@H]3CN(C(=O)Cc4ccncc4)C[C@H]2N3)cc1 (stereo partly drawn) | / | 86*! | 4 | 0 | /
O=C(C[C@H]1CC[C@H]2[C@@H](COC[C@@H](O)CN2C(=O)c2ccc3c(c2)OCO3)O1)NC1CCC1 | / | -6 | -1 | 0 | 3
SMILES | CaV13 FRET inh | DENV2 CPE | FN deposit inh | XiGFP reactiv | Casp6 inh
COCCNC(=O)C[C@@H]1C[C@H]2c3cc(NC(=O)Nc4ccc(OC)cc4)ccc3O[C@H]2[C@H](CO)O1 | / | 23* | -2 | 1 | 2
Cc1noc(C)c1S(=O)(=O)Nc1ccc2c(c1)C(=O)N([C@@H](C)CO)C[C@H](C)[C@@H](CN(C)Cc1ccc(C(=O)Nc3ccccc3N)cc1)O2 | / | 14 | -21 | 0 | 2
CC(=O)NC(Cc1ccccc1)Cc1ccccc1 | -14 | -5 | -3 | 0 | 0
N#C[C@@H]1[C@H](c2ccccc2C2=CCCC2)[C@@H](CO)N1C(=O)C1CC1 | / | -14 | -8 | 0 | 1
N#C/C(=C/c1cccn1-c1cccc(C(=O)O)c1)c1ccc(F)cc1 | -5 | / | -4 | 0 | 70*
CC(C)CN(C(=O)COC(=O)c1cc(=O)[nH]c2ccccc12)c1c(N)n(Cc2ccccc2)c(=O)[nH]c1=O | -2 | 16 | -1 | 0 | 9
